How the values were obtained:
Format in all cases: cell-based
[1] = target: T1, Muscarinic acetylcholine receptor M2 (Homo sapiens, UniProt P08172); experiment: Displacement of [3H]-QNB from human muscarinic M2 receptor expressed in stable CHO-K1 cells incubated for 120 mins by radioligand competition binding assay
T1 sequence (P08172 whole entry): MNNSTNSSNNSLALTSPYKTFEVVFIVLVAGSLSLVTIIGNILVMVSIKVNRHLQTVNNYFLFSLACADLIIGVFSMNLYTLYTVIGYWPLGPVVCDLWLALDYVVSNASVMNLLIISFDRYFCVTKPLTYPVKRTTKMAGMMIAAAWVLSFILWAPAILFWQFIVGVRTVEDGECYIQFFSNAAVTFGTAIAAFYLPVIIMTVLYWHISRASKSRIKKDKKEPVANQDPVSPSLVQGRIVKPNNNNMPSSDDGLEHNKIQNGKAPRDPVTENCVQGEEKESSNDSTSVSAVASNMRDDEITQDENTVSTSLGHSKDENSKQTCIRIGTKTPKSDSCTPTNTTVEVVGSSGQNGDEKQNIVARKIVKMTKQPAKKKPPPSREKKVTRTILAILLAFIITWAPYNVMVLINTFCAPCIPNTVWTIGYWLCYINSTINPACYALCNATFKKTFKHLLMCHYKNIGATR

[2] = target: T2, Muscarinic acetylcholine receptors; M2 & M3 (Homo sapiens) (UniProt P20309+P08172); experiment: Selectivity ratio of Ki for human muscarinic M3 receptor expressed in stable CHO-K1 cells to Ki for human muscarinic M2 receptor expressed in stable CHO-K1 cells
T2 sequence (P20309 whole entry, looked up, one chain of several): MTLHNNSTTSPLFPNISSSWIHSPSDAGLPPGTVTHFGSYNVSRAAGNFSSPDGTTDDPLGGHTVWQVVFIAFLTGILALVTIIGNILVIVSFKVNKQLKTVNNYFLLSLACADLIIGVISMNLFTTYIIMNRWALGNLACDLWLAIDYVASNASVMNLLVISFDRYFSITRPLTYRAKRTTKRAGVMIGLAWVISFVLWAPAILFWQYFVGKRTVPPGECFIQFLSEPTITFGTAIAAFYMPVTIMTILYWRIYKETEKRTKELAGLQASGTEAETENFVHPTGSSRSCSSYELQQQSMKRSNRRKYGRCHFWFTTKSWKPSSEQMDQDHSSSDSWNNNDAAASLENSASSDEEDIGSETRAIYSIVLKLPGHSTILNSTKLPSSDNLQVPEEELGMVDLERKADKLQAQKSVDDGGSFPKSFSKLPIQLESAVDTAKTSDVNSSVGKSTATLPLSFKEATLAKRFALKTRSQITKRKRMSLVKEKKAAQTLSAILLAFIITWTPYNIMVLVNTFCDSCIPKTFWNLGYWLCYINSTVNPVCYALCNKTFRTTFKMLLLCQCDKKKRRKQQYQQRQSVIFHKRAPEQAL

[3] = target: T3, Muscarinic acetylcholine receptor M2 and M5 (Homo sapiens) (UniProt P08172+P08912); experiment: Selectivity ratio of Ki for human muscarinic M5 receptor expressed in stable CHO-K1 cells to Ki for human muscarinic M2 receptor expressed in stable CHO-K1 cells
[4] = target: T4, Muscarinic acetylcholine receptor M1 (Homo sapiens, UniProt P11229); experiment: Binding affinity to muscarinic M1 receptor (unknown origin) expressed in CHO cells
T4 sequence (P11229 whole entry): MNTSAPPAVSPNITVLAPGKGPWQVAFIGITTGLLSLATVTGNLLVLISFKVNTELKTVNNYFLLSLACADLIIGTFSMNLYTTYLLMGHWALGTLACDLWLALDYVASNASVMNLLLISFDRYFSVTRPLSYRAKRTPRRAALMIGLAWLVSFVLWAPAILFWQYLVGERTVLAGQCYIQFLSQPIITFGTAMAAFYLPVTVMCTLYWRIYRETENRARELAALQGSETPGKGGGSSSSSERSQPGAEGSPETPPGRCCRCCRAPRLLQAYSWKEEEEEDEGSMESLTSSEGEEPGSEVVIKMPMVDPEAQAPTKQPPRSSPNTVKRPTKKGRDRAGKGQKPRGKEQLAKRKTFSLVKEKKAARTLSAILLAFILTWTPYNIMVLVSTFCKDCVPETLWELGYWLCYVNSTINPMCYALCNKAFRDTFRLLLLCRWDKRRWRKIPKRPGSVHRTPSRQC
How it was run: (§1)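 [3H]NMS competition binding on intact CHO-hMxR cells in L15 medium with 1% BSA, 3 h at 22 ± 1 °C with gentle shaking. [3H]NMS was 0.2 nM (M1, M2, M3), 0.1 nM (M4) or 0.3 nM (M5). […] Cells were lysed in urea/acetic acid/Triton and counted by liquid scintillation. Ki from Cheng-Prusoff. Triplicates, ≥3 experiments.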

[5] = target: Muscarinic acetylcholine receptor M3 (Homo sapiens, UniProt P20309); experiment: Binding affinity to muscarinic M3 receptor (unknown origin) expressed in CHO cells; how it was run: as §1
Muscarinic acetylcholine receptor M3, sequence (P20309 whole entry): as the sequence (P20309 whole entry, looked up, one chain of several) above

[6] = target: T5, Muscarinic acetylcholine receptor M4 (Homo sapiens, UniProt P08173); experiment: Binding affinity to muscarinic M4 receptor (unknown origin) expressed in CHO cells; how it was run: as §1
T5 sequence (P08173 whole entry): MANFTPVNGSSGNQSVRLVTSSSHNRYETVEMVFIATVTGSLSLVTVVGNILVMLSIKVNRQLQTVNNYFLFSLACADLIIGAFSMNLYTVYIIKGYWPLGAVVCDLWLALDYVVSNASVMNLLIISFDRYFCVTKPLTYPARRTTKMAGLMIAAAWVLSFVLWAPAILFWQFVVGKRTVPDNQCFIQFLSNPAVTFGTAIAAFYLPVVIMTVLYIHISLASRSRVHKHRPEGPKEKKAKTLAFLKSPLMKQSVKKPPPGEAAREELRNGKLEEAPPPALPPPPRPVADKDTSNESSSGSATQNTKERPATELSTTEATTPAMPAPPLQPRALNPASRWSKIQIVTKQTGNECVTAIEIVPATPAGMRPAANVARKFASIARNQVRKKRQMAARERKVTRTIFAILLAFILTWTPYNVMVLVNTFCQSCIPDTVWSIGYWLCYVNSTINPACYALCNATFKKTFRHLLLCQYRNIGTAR

[7] = target: T6, Muscarinic acetylcholine receptor M5 (Homo sapiens, UniProt P08912); experiment: Binding affinity to muscarinic M5 receptor (unknown origin) expressed in CHO cells; how it was run: as §1
T6 sequence (P08912 whole entry): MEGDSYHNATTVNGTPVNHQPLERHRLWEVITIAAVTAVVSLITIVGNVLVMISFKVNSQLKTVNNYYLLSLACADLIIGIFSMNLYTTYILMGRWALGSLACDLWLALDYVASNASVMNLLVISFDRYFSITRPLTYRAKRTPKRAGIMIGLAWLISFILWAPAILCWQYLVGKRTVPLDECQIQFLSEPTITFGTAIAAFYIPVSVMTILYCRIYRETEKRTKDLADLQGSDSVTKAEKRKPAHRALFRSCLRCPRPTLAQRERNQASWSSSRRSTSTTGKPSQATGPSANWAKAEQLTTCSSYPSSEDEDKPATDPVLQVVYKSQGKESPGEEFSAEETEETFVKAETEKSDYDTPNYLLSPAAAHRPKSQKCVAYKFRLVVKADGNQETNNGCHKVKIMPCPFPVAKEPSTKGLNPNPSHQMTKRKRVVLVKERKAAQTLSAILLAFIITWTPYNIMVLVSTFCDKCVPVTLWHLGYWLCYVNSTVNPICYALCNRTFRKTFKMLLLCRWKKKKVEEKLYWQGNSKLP

[8] = target: T1, Muscarinic acetylcholine receptor M2; experiment: Binding affinity to muscarinic M2 receptor (unknown origin) expressed in CHO cells; how it was run: as §1
[9] = target: Muscarinic acetylcholine receptors; M1 & M2 (Homo sapiens) (UniProt P11229+P08172); experiment: Selectivity ratio of Ki for muscarinic M1 receptor (unknown origin) expressed in CHO cells to Ki for muscarinic M2 receptor (unknown origin) expressed in CHO cells
How it was run: (§2)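 Ratio of mean Ki values. Each Ki came from an individual [3H]NMS competition experiment at the given CHO-hMxR subtype, converting IC50 to Ki by Cheng-Prusoff before averaging.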

[10] = target: T2, Muscarinic acetylcholine receptors; M2 & M3 (Homo sapiens); experiment: Selectivity ratio of Ki for muscarinic M3 receptor (unknown origin) expressed in CHO cells to Ki for muscarinic M2 receptor (unknown origin) expressed in CHO cells; how it was run: as §2
[11] = target: Muscarinic acetylcholine receptor M2 and M4 (Homo sapiens) (UniProt P08173+P08172); experiment: Selectivity ratio of ki for muscarinic M4 receptor (unknown origin) expressed in CHO cells to muscarinic M2 receptor (unknown origin) expressed in CHO cells; how it was run: as §2
[12] = target: T3, Muscarinic acetylcholine receptor M2 and M5 (Homo sapiens); experiment: Selectivity ratio of ki for muscarinic M5 receptor (unknown origin) expressed in CHO cells to muscarinic M2 receptor (unknown origin) expressed in CHO cells; how it was run: as §2

| Ki [1] [nM] | Ratio Ki [2] | Ratio Ki [3] | Ki [4] [nM] | Ki [5] [nM] | Ki [6] [nM] | Ki [7] [nM] | Ki [8] [nM] | Ratio Ki [9] | Ratio Ki [10] | Ratio Ki [11] | Ratio Ki [12] | Compound |
| --- | --- | --- | --- | --- | --- | --- | --- | --- | --- | --- | --- | --- |
| 2.69 | 172 | 48 |  |  |  |  |  |  |  |  |  | Cc1ccccc1C(=O)N1CCC(N2CCC(Cc3ccc(S(=O)(=O)c4cccc(Cl)c4)cc3)CC2)CC1 |
|  |  |  | 50.1 | 100 | 7.94 | 1260 |  |  |  |  |  | CCN(CC)CCCCC1CCN(CC(=O)N2c3ccccc3C(=O)Nc3cccnc32)CC1 |
|  |  |  | 316 | 398 | 50.1 | 316 | 7.94 | 40 | 50 | 6.3 | 40 | CCCC(C)(C)C(=O)N(CC)CCCC1CCN(CC(=O)N2c3ccccc3NC(=O)c3ccccc32)CC1 |
